pIC50: −log10 of the molar value. Several values for one entry are separate records, joined by “and”; a condition that tells them apart may be missing. Equal values may be shown once. Activity calls are given as the source filed them. The rule behind the calls is not given here.
Assays:
[1] = species: Rattus norvegicus; test: Tested in vitro for the inhibition of iron-dependent lipid peroxidation against rat brain homogenates, by malondialdehyde (MDA) formation assay; format: functional
[2] = test system: Mus musculus; test: Tested in vivo for neuroprotectant activity against mouse head injury(MHI) model.; format: functional
In short: (§1)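 Unanesthetized male CF-1 mice (17-20 g), concussive head injury from 50-g weight dropped 18 cm (~900 g-cm). Vehicle (0.05 N HCl or 0.5% Tween 80) or drug, 0.001-30.0 mg/kg, iv bolus within 5 min postinjury (oral where indicated). Blind grip-string test at 1 h; groups of 20-25 mice, vehicle plus four dose groups; Duncan's multiple range test.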

[3] = species: Mus musculus; test: Lowest effective dosage in Mouse Head Injury Assay.; format: functional; in short: as §1
[4] = test system: Mus musculus; test: Tested in vivo for neuroprotectant activity against mouse head injury(MHI) model; IA = Inactive; format: functional, organism-based; in short: as §1
[5] = test system: Mus musculus; test: Antagonistic activity against potassium cyanide induced cytotoxic hypoxia in male CF-1 mice at a dose of 10 mg/kg; format: organism-based; parameters: dose 10 mg/kg; conditions: in vivo
[6] = test system: Mus musculus; test: Antagonistic activity against potassium cyanide induced cytotoxic hypoxia in male CF-1 mice at a dose of 20 mg/kg(p<0.05); format: organism-based; parameters: dose 20 mg/kg; conditions: in vivo
[7] = test system: Mus musculus; test: Antagonistic activity against potassium cyanide induced cytotoxic hypoxia in male CF-1 mice at a dose of 10 mg/kg(p<0.05); format: organism-based; parameters: dose 10 mg/kg; conditions: in vivo
[8] = species: Mus musculus; test: Lowest effective dosage using in Mouse Head Injury Assay; format: functional; in short: as §1

Structure (SMILES)	pIC50 ([1]; Rattus norvegicus, Brain)	Grip score [2]	Lowest effective dose [3]	further results
Cc1c(C)c2c(c(C)c1O)CCC(C)(C(=O)N1CCCC1)O2 (centres undefined)	5.00	–	–	–
CC(=O)Oc1c(C)c(C)c2c(c1C)CCC(C)(CN1CCN(c3cc(N4CCCC4)nc(N4CCCC4)n3)CC1)O2 (centres undefined)	5.82	9.2	1 mg/kg	–
Cc1c(C)c2c(c(C)c1O)CCC(C)(C(=O)NCCc1ccccn1)O2 (centres undefined)	4.96	–	–	–
Cc1c(C)c2c(c(C)c1O)CCC(C)(CNCCCc1ccccc1)O2 (centres undefined)	6.00	–	–	–
COc1ccccc1N1CCN(CC2(C)CCc3c(C)c(O)c(C)c(C)c3O2)CC1 (centres undefined)	6.00	–	–	Grip score [4]: inactive
Cc1c(C)c2c(c(C)c1O)CCC(C)(C(=O)N1CCN(c3ncccn3)CC1)O2 (centres undefined)	4.64	12	1 mg/kg	–
Cc1c(C)c2c(c(C)c1O)CCC(C)(CN1CCNCC1)O2 (centres undefined)	6.00	–	–	–
C[C@@H]1C[C@H]2[C@@H]3CCC4=CC(=O)C=C[C@]4(C)C3=CC[C@]2(C)[C@H]1C(=O)CN1CCN(c2cc(N3CCCC3)nc(N3CCCC3)n2)CC1 [TIRILAZAD]	–	14.5	0.003 mg/kg	LD50 [5]: 103.6%; LD50 [6]: 128.4%
Cc1c(C)c2c(c(C)c1O)CCC(C)(CN1CCN(c3ncccn3)CC1)O2 (centres undefined)	6.00	10.3	0.01 mg/kg	–
Cc1c(C)c2c(c(C)c1O)CCC(C)(C(=O)Nc1ccccn1)O2 (centres undefined)	5.74	14.4	0.01 mg/kg	–
CCNc1cccnc1N1CCN(CC2(C)CCc3c(C)c(O)c(C)c(C)c3O2)CC1.Cl.O (centres undefined)	6.00	10.4 and 11.9	0.01 mg/kg	–
Cc1c(C)c2c(c(C)c1O)CCC(C)(CNCc1cccnc1)O2 (centres undefined)	4.32	–	–	–
Cc1c(C)c2c(c(C)c1O)CCC(C)(CN1CCN(Cc3ccccc3)CC1)O2.Cl.Cl (centres undefined)	6.00	13	0.01 mg/kg	LD50 [7]: 130%; LD50 [6]: 181.4%
Cc1c(C)c2c(c(C)c1O)CC[C@@](C)(CCC[C@H](C)CCC[C@H](C)CCCC(C)C)O2 [ALPHA-TOCOPHEROL]	4.55	–	–	–
COc1ccc(N2CCN(CC3(C)CCc4c(C)c(O)c(C)c(C)c4O3)CC2)cc1 (centres undefined)	6.70	–	–	–
Cc1c(C)c2c(c(C)c1O)CCC(C)(CNc1ccccn1)O2 (centres undefined)	6.70	12.3	0.01 mg/kg	–
COc1ccccc1N1CCN(C(=O)C2(C)CCc3c(C)c(O)c(C)c(C)c3O2)CC1 (centres undefined)	4.82	12.8	0.01 mg/kg	–
Cc1c(C)c2c(c(C)c1O)CCC(C)(CC(=O)N1CCN(c3cc(N4CCCC4)nc(N4CCCC4)n3)CC1)O2 (centres undefined)	5.89	–	–	Grip score [4]: inactive
Cc1c(C)c2c(c(C)c1O)CCC(C)(CNc1ccncc1)O2 (centres undefined)	4.80	–	–	–
Cc1c(C)c2c(c(C)c1O)CCC(C)(C(=O)O)O2 (centres undefined) [TROLOX]	4.37	–	–	–
COc1ccc(N2CCN(C(=O)C3(C)CCc4c(C)c(O)c(C)c(C)c4O3)CC2)cc1 (centres undefined)	6.15	–	–	–
COc1ccc(CNCC2(C)CCc3c(C)c(O)c(C)c(C)c3O2)cc1OC (centres undefined)	4.96	–	–	–
COc1ccc(CCNCC2(C)CCc3c(C)c(O)c(C)c(C)c3O2)cc1OC.Cl (centres undefined)	6.00	8.4	0.01 mg/kg	–
Cc1c(C)c2c(c(C)c1O)CCC(C)(C(=O)Nc1ccncc1)O2 (centres undefined)	5.64	11.5	0.01 mg/kg	–
CC(=O)Oc1c(C)c(C)c2c(c1C)CCC(C)(C(=O)N1CCN(c3cc(N4CCCC4)nc(N4CCCC4)n3)CC1)O2 (centres undefined)	4.77	–	–	–
Cc1c(C)c2c(c(C)c1O)CCC(C)(CNCCc1ccccn1)O2 (centres undefined)	4.64	–	–	–
Cc1c(C)c2c(c(C)c1O)CCC(C)(C(=O)N(C)CCc1ccccn1)O2 (centres undefined)	5.27	–	–	–

Structure (SMILES)	pIC50 ([1]; Rattus norvegicus, Brain)	Grip score [2]	Lowest effective dose [3]	further results
CCN(CC)c1ccc(N2CCN(C(=O)C3(C)CCc4c(C)c(O)c(C)c(C)c4O3)CC2)nc1N(CC)CC (centres undefined)	6.70	–	–	Grip score [4]: inactive
Cc1c(C)c2c(c(C)c1O)CCC(C)(C(=O)NCCN(C)C)O2 (centres undefined)	5.06	–	–	Grip score [4]: inactive
C[C@H]1C[C@@H]2[C@H]([C@@H](O)C[C@@]3(C)[C@H]2CC[C@]3(O)C(=O)COC(=O)CCC(=O)[O-])[C@@]2(C)C=CC(=O)C=C12.[Na+] [METHYLPREDNISOLONE SODIUM SUCCINATE]	–	13.5	15 mg/kg	–
Cc1c(C)c2c(c(C)c1O)CCC(C)(C(=O)N1CCN(c3cc(N4CCCC4)nc(N4CCCC4)n3)CC1)O2 (centres undefined)	6.30	17.5	–	LD50 [5]: 99.3%; LD50 [6]: 115.2%; Lowest effective dose [8]: 0.01 mg/kg
Cc1c(C)c2c(c(C)c1O)CCC(C)(C(=O)N1CCNCC1)O2 (centres undefined)	5.00	–	–	–
Cc1c(C)c2c(c(C)c1O)CCC(C)(CCN1CCN(c3cc(N4CCCC4)nc(N4CCCC4)n3)CC1)O2 (centres undefined)	5.89	–	–	Grip score [4]: inactive
COc1ccc(CNC(=O)C2(C)CCc3c(C)c(O)c(C)c(C)c3O2)cc1OC (centres undefined)	5.26	–	–	–
CCNc1cccnc1N1CCN(C(=O)C2(C)CCc3c(C)c(O)c(C)c(C)c3O2)CC1 (centres undefined)	4.92	–	–	–
CCN(CC)c1ccc(N2CCN(CC3(C)CCc4c(C)c(O)c(C)c(C)c4O3)CC2)nc1N(CC)CC.Cl.O (centres undefined)	6.00	11.9	0.01 mg/kg	–
Cc1c(C)c2c(c(C)c1O)CCC(C)(CN1CCN(c3cc(N4CCCC4)nc(N4CCCC4)n3)CC1)O2.Cl.Cl (stereo in doubt; 59)	–	14.4	–	pIC50 [1]: 5.82
Cc1c(C)c2c(c(C)c1O)CCC(C)(CNCCCCc1ccccc1)O2 (centres undefined)	6.10	–	–	–
Cc1c(C)c2c(c(C)c1O)CCC(C)(CN1CCN(c3cc(N4CCCC4)nc(N4CCCC4)n3)CC1)O2.Cl.Cl.O (centres undefined)	–	13.7 and 14.7	–	LD50 [7]: 114%; LD50 [6]: 134.2%; pIC50 [1]: 6.22
Cc1c(C)c2c(c(C)c1O)CCC(C)(C(=O)NCCCc1ccccc1)O2 (centres undefined)	6.00	–	–	–
Cc1c(C)c2c(c(C)c1O)CCC(C)(C(=O)NCc1cccnc1)O2 (centres undefined)	4.33	–	–	–
Cc1c(C)c2c(c(C)c1O)CCC(C)(CN1CCN(c3ccc(Cl)cc3)CC1)O2 (centres undefined)	6.05	–	–	–
Cc1c(C)c2c(c(C)c1O)CCC(C)(C(=O)NCCc1ccccc1)O2 (centres undefined)	5.89	–	–	–
Cc1c(C)c2c(c(C)c1O)CCC(C)(C(=O)N1CCN(c3ccccn3)CC1)O2 (centres undefined)	6.00	8.2	0.01 mg/kg	–
Cc1c(C)c2c(c(C)c1O)CCC(C)(CN1CCN(c3cc(N4CCCC4)nc(N4CCCC4)n3)CC1)O2.Cl.Cl (stereo in doubt; 60)	–	11.5	0.001 mg/kg	pIC50 [1]: 5.96
Cc1c(C)c2c(c(C)c1O)CCC(C)(C(=O)NCCCCc1ccccc1)O2 (centres undefined)	6.15	–	–	–
Cc1c(C)c2c(c(C)c1O)CCC(C)(CN1CCN(c3ccccn3)CC1)O2.Cl.O (centres undefined)	6.00	10.7	0.01 mg/kg	–
Cc1c(C)c2c(c(C)c1O)CCC(C)(CNCCc1ccccc1)O2.O=C(O)C(=O)O (centres undefined)	6.05	8.7	1 mg/kg	–
Cc1c(C)c2c(c(C)c1O)CCC(C)(CNCCN(C)C)O2 (centres undefined)	5.77	–	–	Grip score [4]: inactive
Cc1c(C)c2c(c(C)c1O)CCC(C)(CN1CCCC1)O2 (centres undefined)	5.85	–	–	–
COc1ccc(CCNC(=O)C2(C)CCc3c(C)c(O)c(C)c(C)c3O2)cc1OC (centres undefined)	5.39	–	–	–
Cc1c(C)c2c(c(C)c1O)CCC(C)(C(=O)N1CCN(c3ccc(Cl)cc3)CC1)O2 (centres undefined)	6.10	–	–	–
Cc1c(C)c2c(c(C)c1O)CCC(C)(C(=O)N1CCN(Cc3ccccc3)CC1)O2 (centres undefined)	6.00	–	–	–
Cc1c(C)c2c(c(C)c1O)CCC(C)(CN(C)CCc1ccccn1)O2 (centres undefined)	3.75	–	–	–

Source: ChEMBL document CHEMBL1126262, “2-(Aminomethyl)chromans that inhibit iron-dependent lipid peroxidation and protect against central nervous system trauma and ischemia” (J Med Chem, 1992)
